Screening data as filed in PubChem.
This excerpt belongs to a sample that is enriched for hits.
bCat KO growth: beta-catenin-lacking colon tumor cell growth suppression. HCT116 beta-catenin knockout viability, CellTiter-Glo, 60 h; hits give low values. viability, % at 10 µM. hit rate 1.5% among 140,000. AID 818;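 active means viability at or under a set limit, the compound median less 4 SD, cut at about 6% in these data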;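 further: 0% = Hyamine 1622 control at 20 µM and 100% = untreated cell control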
HCT116 PTEN-null: PTEN-deleted cell growth suppression; hit rate 1.2% among 140,000; AID 827; viability, % at 10 µM; HCT116 PTEN-null viability, CellTiter-Glo, 60 h; hits give low values;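 active means viability at or below a set limit, 4 SD under the median of all tested compounds, cut at about 3.7% in these data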;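 further: PTEN knockout HCT116 line with beta catenin targeted HCT116 as companion control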
Lung fibro prol: blocks proliferation of human lung fibroblasts; hit rate 1.1% among 85,000; LL 47 human lung fibroblast viability, ATP luminescence; hits give low values; viability, % at 10 µM;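 active means viability at or below 50% in the single dose screen; inactive means viability above 50%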;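 further: compound exposure lasted 72 h before the ATP readout; 100% = median luminescence of untreated cell-only wells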
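Times – overnight cell rest, 72 h compound treatment at 37 °C · Test system – human lung fibroblast line LL 47, low passage · Amount – 1,150 cells in each well · Controls – cell-only wells, no compound · Doses – 0.1% DMSO in all compound wells · Measured by – CellTiter-Glo luminescence · Buffer or medium – IMEM plus 15% FBS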
H69AR growth 86K: growth inhibitors of human H69AR lung tumor cells; H69AR lung tumor viability, ATP luminescence, 72 h; hits give low values; viability, % at 10 µM; hit rate 6% among 85,000;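 active means viability at or below 40%; inactive means viability above 40%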;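 further: multidrug resistant small cell line overexpressing MRP-1 efflux transporter; 100% = mean luminescence of untreated control wells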
PTK2B oligo ant: blocks oligomerization of human Pyk2 in cells; hit rate 0.83% among 99,000; Q14289; z-score (the deposit names both 25 µM and 10 µM); AID 1347419; Q293 cells, Pyk2 FERM NanoBiT luminescence; hits give low values;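 active means Z-score of -3 or lower, scaled per plate to the spread of control and sample wells; inactive means z-score above -3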;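 further: negative z-score means lost luminescence so less FERM oligomerization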
Target sequence (Q14289 whole entry, looked up): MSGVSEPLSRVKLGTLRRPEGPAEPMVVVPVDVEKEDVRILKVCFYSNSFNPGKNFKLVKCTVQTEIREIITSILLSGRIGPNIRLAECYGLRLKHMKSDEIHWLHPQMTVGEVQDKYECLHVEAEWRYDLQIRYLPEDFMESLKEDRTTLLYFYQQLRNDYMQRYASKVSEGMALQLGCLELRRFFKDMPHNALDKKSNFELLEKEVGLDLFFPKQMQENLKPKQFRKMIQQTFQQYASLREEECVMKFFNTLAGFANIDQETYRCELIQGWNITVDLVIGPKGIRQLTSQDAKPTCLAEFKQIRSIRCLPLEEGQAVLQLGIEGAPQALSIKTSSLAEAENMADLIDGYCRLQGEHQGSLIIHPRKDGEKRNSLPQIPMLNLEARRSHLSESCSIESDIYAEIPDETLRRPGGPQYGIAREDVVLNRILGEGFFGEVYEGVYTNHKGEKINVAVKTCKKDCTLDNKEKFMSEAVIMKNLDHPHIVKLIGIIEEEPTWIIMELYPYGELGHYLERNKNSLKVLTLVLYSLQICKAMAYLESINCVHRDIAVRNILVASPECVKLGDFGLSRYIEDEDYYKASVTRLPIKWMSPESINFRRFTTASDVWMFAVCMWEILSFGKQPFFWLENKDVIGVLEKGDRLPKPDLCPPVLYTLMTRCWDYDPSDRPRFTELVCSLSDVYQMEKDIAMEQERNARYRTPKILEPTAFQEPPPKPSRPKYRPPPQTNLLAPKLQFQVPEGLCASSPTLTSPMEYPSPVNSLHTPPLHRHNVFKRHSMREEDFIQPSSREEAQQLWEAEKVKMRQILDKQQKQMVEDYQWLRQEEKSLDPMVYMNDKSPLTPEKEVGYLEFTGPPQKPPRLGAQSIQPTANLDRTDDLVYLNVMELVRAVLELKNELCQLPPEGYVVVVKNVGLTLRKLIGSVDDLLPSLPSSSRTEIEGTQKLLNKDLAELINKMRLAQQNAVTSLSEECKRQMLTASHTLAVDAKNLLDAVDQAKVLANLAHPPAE
HUVEC prolif 384: blocks proliferation of human endothelial cells; HUVEC proliferation, CellTiter-Glo luminescence, 72 h; hits give low values; viability, % at 10 µM (by protocol); hit rate 1.1% among 86,000; AID 648;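 active means viability at or below 30%; inactive means viability above 30%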;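 further: 100% = median luminescence of DMSO-only cell control wells on each plate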
An asterisk follows results filed as active; . = not tested or not shown.

SMILES	bCat KO growth	HCT116 PTEN-null	Lung fibro prol	H69AR growth 86K	PTK2B oligo ant	HUVEC prolif 384
O=S(=O)(c1ccc(-c2csc(Nc3ccc(F)cc3)n2)cc1)N1CCCC1	69	56	.	.	.	.
CCCS(=O)(=O)C(=C(Nc1ccccc1)Nc1ccccc1)S(=O)(=O)CCC	94	90	96	30*	-0.03	82
CCc1nc(-n2[nH]c(=O)c3ccccc3c2=O)c2c3c(sc2n1)CCCC3	.	.	.	.	-0.76	.
Cn1c(SCC(=O)NC(=O)NCc2ccco2)nnc1C(F)(F)F	95	98	102	107	0.03	96
COc1ccc(-c2nc3c(c4nnc(SC(C)C(=O)Nc5ccccc5)n24)COC(C)(C)C3)cc1 (stereo not drawn)	5.2*	38	.	.	-0.37	.
Cc1nnc2n(-c3ccccc3)c(=O)c3c4c(sc3n12)COC(C(C)C)C4 (stereo not drawn)	97	95	101	79	-0.51	99
CCN(CC)CCNC(=O)CS(=O)Cc1nc(-c2ccc(C)cc2)oc1C (stereo not drawn)	73	76	103	93	0.94	90
CC(C)(C)n1[nH]c2c3c(ccc2c1=O)C(=O)c1ccccc1C3=O	7	8	59	60	-0.83	3.3*
Cc1csc(NC(=O)Nc2ccc(Cl)cc2)n1	85	91	95	100	-0.22	92
Cc1cc(C)cc(NC2=NC3(CCCCC3)N=C(N)N2)c1	21	22	56	18*	1.3	63
Cc1c(-c2ccccc2)oc2c(C(=O)OCC(=O)Nc3ccc(F)cc3)cccc2c1=O	85	81	.	.	.	.
Cc1nn2c(Nc3ccccc3)c3c(nc2c1-c1ccccc1)CCC3	82	78	.	.	.	.
Cc1ccc(C(=O)/C=C/c2cn(CN3CCN(C)CC3)c3ccccc23)cc1	70	72	89	5.8*	-1.6	64
COc1cc2c(N3CCOCC3)cc(O)c(CC(=O)Nc3ccccc3)c2cc1OC	99	104	48*	82	0.07	86
CCOC(=O)c1cc([N+](=O)[O-])c([N+](=O)[O-])cc1NC(C)=O	13	22	.	.	0.54	.
COCCn1nnnc1C(C(C)C)N(Cc1cccnc1)Cc1cc2cc(OC)ccc2[nH]c1=O (stereo not drawn)	89	93	104	91	0.4	83
CC1(C)Cc2nc3sc4c(SCC(=O)NCc5ccccc5)ncnc4c3cc2CO1	12	.	55	0.7*	-0.37	50
NN1C(=O)c2cccc3c(C(=O)O)ccc(c23)C1=O	90	97	.	.	.	.
Cc1cc(NC(=O)CN2CCN(Cc3ccccc3)CC2)nc2c1c(=O)oc1ccccc12	.	.	64	22*	.	60
CCc1ccc(NC(=O)Cn2c(=O)n(CCCC(=O)NCc3ccco3)c(=O)c3ccccc32)cc1	99	92	82	30*	-1.2	41
COC(=O)c1ccc(Cl)c(NS(=O)(=O)c2ccc3c(c2)OCCO3)c1	39	34	82	20*	0.05	61
CCCOC(=O)c1ccc(NC(=O)C(CC)CC)cc1	97	93	.	.	.	.
CCc1ccccc1Nc1nc(N)nc(CSCC(=O)Nc2ccc(C)c(C)c2)n1	81	84	.	.	.	.
CCOC(=O)c1[nH]c(C)c(/C(O)=C2\C(=O)C(=O)N(CCN(C)C)C2c2ccc(C)o2)c1C (stereo not drawn)	32	35	97	19*	0.34	75
CC(C)c1ccc2c(c1)C1(NN=C(c3ccccc3)S1)C(=O)N2 (stereo not drawn)	4.5*	9	43*	18*	-1.3	3.4*
SMILES	bCat KO growth	HCT116 PTEN-null	Lung fibro prol	H69AR growth 86K	PTK2B oligo ant	HUVEC prolif 384
CCCCc1ccc(N=N/C(C(=O)Nc2cc(OC)c(NC(C)=O)cc2OC)=C(/C)O)cc1	95	89	.	.	.	.
CC1CCN(C(=O)CCc2ccc(Oc3cc([N+](=O)[O-])cc([N+](=O)[O-])c3)cc2)CC1	85	85	.	.	.	.
O=C(CCCOc1ccc(Cl)cc1Cl)N/N=C/c1ccccc1O	4.6*	9	.	.	.	.
CC(NC(=O)/C=C/c1ccco1)c1nc2ccccc2n1Cc1ccccc1F (stereo not drawn)	87	83	.	.	.	.
CN(C)S(=O)(=O)c1ccc(Nc2ccc(-c3ccc4c(c3)OCCO4)nn2)cc1	90	91	90	65	-2.1	71
CCOC(=O)c1ccc(Cn2c(-c3ccccc3)nnc2-c2ccccc2)o1	77	79	91	33*	-2.4	97
